Common to all, as to conditions: in vivo
One series deals with Heart. Kind of series: Biodistribution in heart of athymic nu/nu mouse bearing human alphavbeta6 expressing DX3purobeta6 cells at 15 to 30 uCi, iv after 1 hr. The class given is ADME, organism-based. Put shortly: (§1)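 Male athymic nu/nu mice carried s.c. xenografts on opposite shoulder flanks: 3 × 10^6 DX3puro or DX3puroβ6 cells in serum-free DMEM, integrin expression checked by flow cytometry beforehand, used 2-5 weeks later. [18F]-peptide (approx. 15-30 μCi) in isotonic solution given i.v. via tail-vein catheter under 3% isoflurane. 1 h conscious uptake, then sacrificed and dissected (n = 3 per tracer). Organs γ-counted, decay-corrected, reported as % ID/g.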

Another series relates to Lung. Kind of series: Biodistribution in lung of athymic nu/nu mouse bearing human alphavbeta6 expressing DX3purobeta6 cells at 15 to 30 uCi, iv after 1 hr. It counts as ADME, organism-based. The essentials: as §1
In the next series the test system is Spleen. As to the kind of experiment: Biodistribution in spleen of athymic nu/nu mouse bearing human alphavbeta6 expressing DX3purobeta6 cells at 15 to 30 uCi, iv after 1 hr. The class given is ADME, organism-based. The essentials: as §1
Another series relates to Brain. Kind of series: Biodistribution in brain of athymic nu/nu mouse bearing human alphavbeta6 expressing DX3purobeta6 cells at 15 to 30 uCi, iv after 1 hr. The class given is ADME, organism-based. Put shortly:
as §1

Another series concerns Muscle tissue. As to the kind of experiment: Biodistribution in muscle of athymic nu/nu mouse bearing human alphavbeta6 expressing DX3purobeta6 cells at 15 to 30 uCi, iv after 1 hr. It counts as ADME, organism-based. The essentials:
as §1

In a further series the test system is Bone. Kind of series: Biodistribution in bone of athymic nu/nu mouse bearing human alphavbeta6 expressing DX3purobeta6 cells at 15 to 30 uCi, iv after 1 hr. It counts as ADME, organism-based, Bone element. The essentials: as §1
A further series has as its system Kidney. As to the kind of experiment: Biodistribution in kidney of athymic nu/nu mouse bearing human alphavbeta6 expressing DX3purobeta6 cells at 15 to 30 uCi, iv after 1 hr. The class given is ADME, organism-based. The essentials:
as §1

Series [1] can be described thus: Biodistribution in urine of athymic nu/nu mouse bearing human alphavbeta6 expressing DX3purobeta6 cells at 15 to 30 uCi, iv after 1 hr. The class given is ADME, organism-based. Put shortly: as §1
In the next series the test system is Urinary bladder. As to the kind of experiment: Biodistribution in bladder of athymic nu/nu mouse bearing human alphavbeta6 expressing DX3purobeta6 cells at 15 to 30 uCi, iv after 1 hr. The class given is ADME, organism-based. The essentials: as §1
In the next series the test system is Liver. Kind of series: Biodistribution in liver of athymic nu/nu mouse bearing human alphavbeta6 expressing DX3purobeta6 cells at 15 to 30 uCi, iv after 1 hr. The class given is ADME, organism-based. The essentials: as §1
The nature of series [2]: Biodistribution in gall bladder of athymic nu/nu mouse bearing human alphavbeta6 expressing DX3purobeta6 cells at 15 to 30 uCi, iv after 1 hr. The class given is ADME, organism-based. Put shortly: as §1
Another series deals with Blood. Kind of series: Biodistribution in blood of athymic nu/nu mouse bearing human alphavbeta6 expressing DX3purobeta6 cells at 15 to 30 uCi, iv after 1 hr. It counts as ADME, organism-based. The essentials: as §1
A further series has as its system Pancreas. Kind of series: Biodistribution in pancreas of athymic nu/nu mouse bearing human alphavbeta6 expressing DX3purobeta6 cells at 15 to 30 uCi, iv after 1 hr. The class given is ADME, organism-based. Put shortly:
as §1

A further series relates to Stomach. As to the kind of experiment: Biodistribution in stomach of athymic nu/nu mouse bearing human alphavbeta6 expressing DX3purobeta6 cells at 15 to 30 uCi, iv after 1 hr. It counts as ADME, organism-based. Put shortly: as §1
Series [3] in a line: Biodistribution in human alphavbeta6 expressing DX3purobeta6 cells bearing athymic nu/nu mouse at 15 to 30 uCi, iv after 1 hr. It counts as ADME, organism-based. Put shortly:
as §1

The nature of series [4]: Biodistribution in human alphavbeta6 deficient DX3puro cells bearing athymic nu/nu mouse at 15 to 30 uCi, iv after 1 hr. It counts as ADME, organism-based. The essentials: as §1
Series [5] can be described thus: Biodistribution ratio of human alphavbeta6 expressing DX3purobeta6 cells to human alphavbeta6 deficient DX3puro cells bearing athymic nu/nu mouse at 15 to 30 uCi, iv after 1 hr. It counts as ADME, organism-based. The essentials: (§2)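 Tumour ratios were taken from 1 h biodistribution in male nu/nu mice bearing DX3puro and DX3puroβ6 s.c. shoulder xenografts (3 × 10^6 cells). Dosing was approx. 15-30 μCi [18F]-peptide i.v. by tail-vein catheter under isoflurane, with conscious uptake. Tissues were γ-counted as decay-corrected % ID/g (n = 3 per tracer), and the ratio was formed from these values.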

The nature of series [6]: Biodistribution ratio of human alphavbeta6 expressing DX3purobeta6 cells bearing athymic nu/nu mouse to blood of athymic nu/nu mouse bearing human alphavbeta6 expressing DX3purobeta6 cells at 15 to 30 uCi, iv after 1 hr. It counts as ADME, organism-based. Put shortly: as §2

This is an account of results in ChEMBL document CHEMBL1140108, “In vivo positron emission tomography (PET) imaging with an alphavbeta6 specific peptide radiolabeled using 18F-"click" chemistry: evaluation and comparison with the corresponding 4-[18F]fluorobenzoyl- and 2-[18F]fluoropropionyl-peptides” (J Med Chem, 2008).

As for `CC(C)C[C@H](NC(=O)[C@H](CC(=O)O)NC(=O)CNC(=O)[C@H](CCCNC(=N)N)NC(=O)[C@H](CC(C)C)NC(=O)[C@H](CC(N)=O)NC(=O)[C@@H]1CCCN1C(=O)[C@@H](NC(=O)[C@H](C)NC(=O)[C@H](CC(N)=O)NC(=O)CCn1cc(CCC[18F])nn1)C(C)C)C(=O)N[C@@H](CCC(N)=O)C(=O)N[C@H](C(=O)N[C@@H](CC(C)C)C(=O)N[C@@H](C)C(=O)N[C@@H](CCC(N)=O)C(=O)N[C@@H](CCCCN)C(=O)N[C@H](C(=O)N[C@@H](C)C(=O)N[C@@H](CCCNC(=N)N)C(=O)N[C@H](C(N)=O)[C@@H](C)O)C(C)C)C(C)C`, the Drug uptake in the series with Heart is reported as 0.47 % ID/g; in the series with Lung, 1.83 % ID/g; in the series on Spleen it was 0.13 % ID/g; in the series with Brain, 0.05 % ID/g; in the series with Muscle tissue, 1.01 % ID/g; with Bone it was 0.39 % ID/g. In addition, the Drug uptake with Kidney is 9.5 % ID/g; in series [1] it was 501 % ID/g; with Urinary bladder it was 6.24 % ID/g; with Liver, 1.12 % ID/g; in series [2], 4.72 % ID/g; in the series on Blood, 0.43 % ID/g. The Drug uptake in the series with Pancreas came out at 0.3 % ID/g; in the series with Stomach it was 0.97 % ID/g; in series [3], 1.01 % ID/g; in [4], 0.31 % ID/g. The Ratio in series [5] is 3.3; in series [6], 2.3.

Take `CC(C)C[C@H](NC(=O)[C@H](CC(=O)O)NC(=O)CNC(=O)[C@H](CCCNC(=N)N)NC(=O)[C@H](CC(C)C)NC(=O)[C@H](CC(N)=O)NC(=O)[C@@H]1CCCN1C(=O)[C@@H](NC(=O)[C@H](C)NC(=O)[C@H](CC(N)=O)NC(=O)C(C)[18F])C(C)C)C(=O)N[C@@H](CCC(N)=O)C(=O)N[C@H](C(=O)N[C@@H](CC(C)C)C(=O)N[C@@H](C)C(=O)N[C@@H](CCC(N)=O)C(=O)N[C@@H](CCCCN)C(=O)N[C@H](C(=O)N[C@@H](C)C(=O)N[C@@H](CCCNC(=N)N)C(=O)N[C@H](C(N)=O)[C@@H](C)O)C(C)C)C(C)C` (stereo partly drawn): the Drug uptake in the series on Heart is given as 0.62 % ID/g; in the series with Lung it was 2.06 % ID/g; in the series with Spleen it was 0.32 % ID/g; in the series with Brain, 0.28 % ID/g; in the series on Muscle tissue, 0.82 % ID/g; in the series on Bone it was 0.38 % ID/g. The Drug uptake in the series on Kidney is 4.87 % ID/g; in [1], 311 % ID/g; in the series on Urinary bladder it was 5.3 % ID/g; in the series on Liver, 0.51 % ID/g; in series [2] it was 2.13 % ID/g; in the series on Blood it was 0.64 % ID/g. In addition, the Drug uptake came to 0.39 % ID/g in the series on Pancreas, 3.61 % ID/g with Stomach, 1.18 % ID/g in series [3] and 0.61 % ID/g in series [4]. Moreover, the results for the Ratio in series [5] and in series [6] were 1.9 and 1.8, respectively.

On to `CC(C)C[C@H](NC(=O)[C@H](CC(=O)O)NC(=O)CNC(=O)[C@H](CCCNC(=N)N)NC(=O)[C@H](CC(C)C)NC(=O)[C@H](CC(N)=O)NC(=O)[C@@H]1CCCN1C(=O)[C@@H](NC(=O)[C@H](C)NC(=O)[C@H](CC(N)=O)NC(=O)c1ccc([18F])cc1)C(C)C)C(=O)N[C@@H](CCC(N)=O)C(=O)N[C@H](C(=O)N[C@@H](CC(C)C)C(=O)N[C@@H](C)C(=O)N[C@@H](CCC(N)=O)C(=O)N[C@@H](CCCCN)C(=O)N[C@H](C(=O)N[C@@H](C)C(=O)N[C@@H](CCCNC(=N)N)C(=O)N[C@H](C(N)=O)[C@@H](C)O)C(C)C)C(C)C` [[18F]-FBA-A20FMDV2], for which the Drug uptake in the series with Heart was 0.31 % ID/g; with Lung it was 1.39 % ID/g; with Spleen it was 0.07 % ID/g; with Brain, 0.02 % ID/g; with Muscle tissue, 0.56 % ID/g; with Bone, 0.29 % ID/g. Further, the Drug uptake in the series with Kidney amounted to 3.56 % ID/g; in the series with Urinary bladder, 8.25 % ID/g; in the series with Liver it was 0.63 % ID/g; in series [2] it was 15.05 % ID/g; in the series on Blood, 0.27 % ID/g; in the series with Pancreas, 0.23 % ID/g. In addition, the Drug uptake was determined as 1.33 % ID/g in the series on Stomach, 0.66 % ID/g in [3] and 0.21 % ID/g in series [4]. The results for the Ratio in [5] and in series [6] were 3.1 and 2.5, respectively.
